Measurements from ChEMBL document CHEMBL2057155, “Synthesis of betulinic acid derivatives as entry inhibitors against HIV-1 and bevirimat-resistant HIV-1 variants” (Bioorg Med Chem Lett, 2012).

Columns and labels:
[1] = test system: Human immunodeficiency virus 1; assay: Antiviral activity against wild type HIV1 NL4-3 infected in human MT4 cells assessed as reduction of viral p24 level cells […] relative to wild type HIV1 NL4-3 after 4 days by ELISA; format: functional, organism-based; conditions: Human immunodeficiency virus 1, NL4-3, MT4, 96 h
[2] = test system: Human immunodeficiency virus 1; assay: Antiviral activity against HIV1 NL4-3 harboring QVT motif of Gag SP1 V370A mutant infected in human TZM-bl cells by fluorescence assay relative to wild type HIV1 NL4-3; format: functional
Method in brief: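 Single-round infection of TZM-bl cells with HIV-1 NL4-3 or the NL4-3 V370A mutant. Tat-driven luciferase expression after viral entry was the read-out. Inhibition was taken as the reduction in luciferase signal relative to infected controls without compound, expressed as relative fluorescence units.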

[3] = test system: Human immunodeficiency virus 1; assay: Antiviral activity against bevirimat-resistant HIV1 NL4-3 harboring QVT motif of Gag SP1 V370A mutant infected in human MT4 cells assessed as reduction of viral p24 level cells […] relative to wild type HIV1 NL4-3 after 4 days by ELISA; format: functional, organism-based; conditions: Human immunodeficiency virus 1, NL4-3, MT4, 96 h
Liver microsomes [4] = assay: Half life in human liver microsomes at 1 uM
[5] = Cytotoxicity against human TZM-bl assessed as cell viability at 4 uM after 2 days; format: cell-based; conditions: 48 h
Method in brief: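 Toxicity to TZM-bl cells was checked within the single-cycle infection assay at 4 μM.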

Liver microsomes [6] = conditions: human, 1 µM
[7] = Cytotoxicity against human MT4 assessed as cell viability after 2 days; format: cell-based; conditions: MT4 cells, read-out: TD50
[8] = test system: Human immunodeficiency virus 1; assay: Ratio of EC50 for bevirimat-resistant HIV1 NL4-3 harboring QVT motif of Gag SP1 V370A mutant to EC50 for wild type HIV1 NL4-3; format: functional
Method in brief: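 Multi-cycle viral replication assay in MT4 cells infected with wild-type HIV-1 NL4-3 or the V370A Gag variant. EC50 was determined against each virus, and the fold ratio was taken as mutant EC50 over wild-type EC50.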

[9] = test system: Human immunodeficiency virus 1; assay: Antiviral activity against HIV1 NL4-3 infected in human TZM-bl cells assessed as reduction in luciferase gene expression by luminescence assay; format: functional, organism-based; conditions: Human immunodeficiency virus 1, NL4-3, TZM-bl
Method in brief: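 Single-cycle HIV-1 NL4-3 infection of TZM-bl cells; HIV-1 tat-driven luciferase expression after viral entry read as the measure of inhibition. […] control is NL4-3 infection without compound. Values are the mean of two or more independent experiments with standard deviation.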

[10] = test system: Human immunodeficiency virus 1; assay: Antiviral activity against bevirimat-resistant HIV1 NL4-3 harboring QVT motif of Gag SP1 deltaV370 mutant infected in human MT4 cells assessed as reduction of viral p24 level cells […] relative to wild type HIV1 NL4-3 after 4 days by ELISA; format: functional, organism-based; conditions: Human immunodeficiency virus 1, NL4-3, MT4, 96 h
Method in brief: (§1)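 Multi-cycle viral replication assay in MT4 cells, run in parallel against wild-type NL4-3 and NL4-3 variants carrying V370A, ΔV370 or ΔT371 in Gag.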

[11] = test system: Human immunodeficiency virus 1; assay: Antiviral activity against bevirimat-resistant HIV1 NL4-3 harboring QVT motif of Gag SP1 deltaT371 mutant infected in human MT4 cells assessed as reduction of viral p24 level cells […] relative to wild type HIV1 NL4-3 after 4 days by ELISA; format: functional, organism-based; conditions: Human immunodeficiency virus 1, NL4-3, MT4, 96 h; method in brief: as §1

For `C=C(C)[C@@H]1CC[C@]2(C(=O)NCCCCCCCCC(=O)N[C@@H](CCC(N)=O)C(=O)OC)CC[C@]3(C)[C@H](CC[C@@H]4[C@@]5(C)CC[C@H](O)C(C)(C)[C@@H]5CC[C@]43C)[C@@H]12`, the EC50 [1] was 1720 nM, the “fold change (FC)” value [2] was 2 and the EC50 [3] was 20 nM. The t1/2 (Liver microsomes [4]) was 30.13 min, the Activity [5] was “Non-toxic” and the CLH (Liver microsomes [6]) was 230 µL/min/mg. For the same compound, the CC50 at 48 h [7] was 4800 nM, the “Ratio EC50” value [8] was 5 and the EC50 [9] was 90 nM.

In the case of `C=C(C)[C@@H]1CC[C@]2(C(=O)NCCCCCCCCC(=O)N[C@@H](CCC(N)=O)C(=O)OCc3ccccc3)CC[C@]3(C)[C@H](CC[C@@H]4[C@@]5(C)CC[C@H](O)C(C)(C)[C@@H]5CC[C@]43C)[C@@H]12`, the EC50 [10] is reported as 23 nM, the EC50 [11] is reported as 26 nM and the EC50 [1] is reported as 190 nM. The “fold change (FC)” value [2] was 2, the EC50 [3] was 50 nM and the t1/2 (Liver microsomes [4]) was 41.01 min. For the same compound, the Activity [5] was “Non-toxic”, the CLH (Liver microsomes [6]) was 169 µL/min/mg and the CC50 at 48 h [7] was 15000 nM. The “Ratio EC50” value [8] was 5 and the EC50 [9] was 120 nM.

Work on `COC(=O)[C@H](CCC(N)=O)NC(=O)CCCCCCCCNC(=O)[C@]12CC[C@@H](C(C)C)[C@@H]1[C@H]1CC[C@@H]3[C@@]4(C)CC[C@H](O)C(C)(C)[C@@H]4CC[C@@]3(C)[C@]1(C)CC2` yielded an EC50 [1] of 580 nM, an EC50 [3] of 20 nM and a t1/2 (Liver microsomes [4]) of 31.64 min. For the same compound, the Activity [5] was “Non-toxic”, the CLH (Liver microsomes [6]) was 219 µL/min/mg and the CC50 at 48 h [7] was 4600 nM. The “Ratio EC50” value [8] was 5 and the EC50 [9] was 50 nM.

With `CC(C)[C@@H]1CC[C@]2(C(=O)NCCCCCCCCC(=O)N[C@@H](CCC(N)=O)C(=O)O)CC[C@]3(C)[C@H](CC[C@@H]4[C@@]5(C)CC[C@H](O)C(C)(C)[C@@H]5CC[C@]43C)[C@@H]12` the EC50 [1] was 830 nM, the EC50 [3] was 240 nM and the t1/2 (Liver microsomes [4]) was 24.75 min. For the same compound, the Activity [5] was “Non-toxic”, the CLH (Liver microsomes [6]) was 280 µL/min/mg and the CC50 at 48 h [7] was 18600 nM. For the same compound, the “Ratio EC50” value [8] was 5 and the EC50 [9] was 40 nM.

Compound `C=C(C)[C@@H]1CC[C@]2(C(=O)NCCCCCCCNC(=O)[C@H](CCC(N)=O)NC(=O)OC(C)(C)C)CC[C@]3(C)[C@H](CC[C@@H]4[C@@]5(C)CC[C@H](O)C(C)(C)[C@@H]5CC[C@]43C)[C@@H]12` has an EC50 [1] of 360 nM, an EC50 [3] of 90 nM and a t1/2 (Liver microsomes [4]) of 18.93 min. For the same compound, the Activity [5] was “Non-toxic”, the CLH (Liver microsomes [6]) was 366 µL/min/mg and the CC50 at 48 h [7] was 7400 nM. The “Ratio EC50” value [8] was 5 and the EC50 [9] was 40 nM.

With `C=C(C)[C@@H]1CC[C@]2(C(=O)NCCCCCCCNC(C)=O)CC[C@]3(C)[C@H](CC[C@@H]4[C@@]5(C)CC[C@H](O)C(C)(C)[C@@H]5CC[C@]43C)[C@@H]12` the EC50 [10] was 6 nM, the EC50 [11] was 27 nM and the EC50 [1] was 120 nM. The “fold change (FC)” value [2] was 2, the EC50 [3] was 190 nM and the t1/2 (Liver microsomes [4]) was 25.48 min. For the same compound, the Activity [5] was “Non-toxic”, the CLH (Liver microsomes [6]) was 272 µL/min/mg and the CC50 at 48 h [7] was 12600 nM. For the same compound, the EC50 [9] was 80 nM.

In the case of `C=C(C)[C@@H]1CC[C@]2(C(=O)O)CC[C@]3(C)[C@H](CC[C@@H]4[C@@]5(C)CC[C@H](OC(=O)CC(C)(C)C(=O)O)C(C)(C)[C@@H]5CC[C@]43C)[C@@H]12` [BEVIRIMAT], the EC50 [10] is reported as > 4000 nM, the EC50 [11] is reported as > 4000 nM and the EC50 [3] is reported as > 4000 nM. For the same compound, the CC50 at 48 h [7] was > 10000 nM.
